Results taken from ChEMBL document CHEMBL1139535, “Modification of the estrogenic properties of diphenols by the incorporation of ferrocene. Generation of antiproliferative effects in vitro” (J Med Chem, 2005).

Experiments:
[1] = Relative binding affinity for purified estrogen receptor 1 (ER-alpha)
Procedure, shortened: (§1)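 Incubated 3 h at 0°C with 2×10⁻⁹ M [3H]-estradiol plus nine competitor levels. Protamine sulfate separation, logit analysis of 50% displacement. RBA vs estradiol (100%); mean of at least two experiments.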

[2] = Partition coefficient (logP); type: physicochemical; conditions: octanol/water
Procedure, shortened: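 Reversed-phase HPLC on a C-8 column. Capacity factors k' extrapolated to 100% aqueous component to give k'w; logPo/w = 0.13418 + 0.98452 log k'w.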

[3] = target: Estrogen receptor beta (Homo sapiens) (UniProt Q92731); assay: Relative binding affinity for estrogen receptor 2 (ER-beta); procedure, shortened: as §1
[4] = target: T1, Estrogen receptor (Homo sapiens) (UniProt P03372); assay: Relative binding affinity for estrogen receptor 1 (ER-alpha) of lamb uterine cytosol; conditions: Ovis aries; target entry is the homologue from another species
T1 sequence (whole entry): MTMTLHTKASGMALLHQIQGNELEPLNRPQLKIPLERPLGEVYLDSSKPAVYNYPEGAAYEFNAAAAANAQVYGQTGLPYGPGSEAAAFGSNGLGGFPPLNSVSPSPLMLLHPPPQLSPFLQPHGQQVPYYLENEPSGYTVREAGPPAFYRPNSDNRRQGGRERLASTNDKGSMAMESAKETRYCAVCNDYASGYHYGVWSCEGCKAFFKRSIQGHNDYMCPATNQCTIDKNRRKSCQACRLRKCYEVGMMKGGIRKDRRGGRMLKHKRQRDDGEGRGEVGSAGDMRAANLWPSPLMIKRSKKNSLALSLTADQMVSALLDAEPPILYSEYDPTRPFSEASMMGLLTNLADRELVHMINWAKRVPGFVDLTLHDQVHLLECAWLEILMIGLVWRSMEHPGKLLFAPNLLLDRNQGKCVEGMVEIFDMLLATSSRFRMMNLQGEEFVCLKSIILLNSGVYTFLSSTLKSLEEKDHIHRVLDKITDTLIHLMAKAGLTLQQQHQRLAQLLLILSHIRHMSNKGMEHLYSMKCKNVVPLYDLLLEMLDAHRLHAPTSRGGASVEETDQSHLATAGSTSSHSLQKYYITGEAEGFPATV
Procedure, shortened: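 Cytosol from frozen sheep (lamb) uteri in 0.05 M Tris-HCl, 0.25 M sucrose, 0.1% β-mercaptoethanol, pH 7.4. Incubated 3 h at 0°C with 2×10⁻⁹ M [6,7-3H]-estradiol and nine competitor concentrations. Bound and free separated by protamine sulfate precipitation. 50% displacement concentration from logit plot; RBA relative to estradiol = 100%; mean of at least two experiments.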

Chain of Estrogen receptor beta (Homo sapiens) (Q92731 whole entry): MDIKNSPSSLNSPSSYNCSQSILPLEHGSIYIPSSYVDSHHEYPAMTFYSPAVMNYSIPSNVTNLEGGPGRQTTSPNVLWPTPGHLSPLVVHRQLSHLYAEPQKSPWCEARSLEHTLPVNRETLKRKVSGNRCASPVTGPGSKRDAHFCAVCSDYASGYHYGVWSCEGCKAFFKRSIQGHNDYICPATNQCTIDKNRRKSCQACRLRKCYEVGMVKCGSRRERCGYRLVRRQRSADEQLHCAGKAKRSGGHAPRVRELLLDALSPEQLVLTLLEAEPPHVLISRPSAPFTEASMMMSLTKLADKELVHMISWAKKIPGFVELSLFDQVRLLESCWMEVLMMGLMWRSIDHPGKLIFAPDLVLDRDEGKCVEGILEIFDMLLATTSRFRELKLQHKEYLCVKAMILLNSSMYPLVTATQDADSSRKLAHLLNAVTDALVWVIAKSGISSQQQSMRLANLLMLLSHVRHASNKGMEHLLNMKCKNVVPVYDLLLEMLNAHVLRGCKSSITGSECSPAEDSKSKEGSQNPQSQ

RBA [1]: 47.5%
logP [2]: 4.4
RBA [3]: 101%
RBA [4]: 6.8%
Structure (SMILES): CCC(=C(c1ccc(O)cc1)c1ccc(O)cc1)c1ccccc1
